Screening data deposited in PubChem BioAssay by The Scripps Research Institute Molecular Screening Center.
TRPML3 agonist = human mucolipin-3 channel agonism; activation, % at 3 µM; AID 1448; Q8TDD5; HEK293 TRPML3-YFP, Fluo-8 calcium fluorescence; 100% = the carbachol control signal; 220,000 compounds, 0.29% hits;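 active = activation above its plate's cutoff, the mean activation of the plate's test wells plus 3 SD, cut at about 12% in these data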;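 also: 0% = DMSO only wells and 100% = carbachol wells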
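Material: HEK293 cells stably carrying human TRPML3-YFP; compound dosing: single dose, 3 µM final nominal compound, 0.3% DMSO final; incubation: 1-h 37 °C dye load, 5-s basal, 120-s post-compound reads; technique: Fluo-8 intracellular calcium fluorescence, excitation 470-495 nm, emission 515-575 nm; read-out basis: percent activation from peak-to-basal fluorescence ratio, scaled between DMSO and carbachol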
GPR7 antagonist = antagonists of human GPR7 (neuropeptides B/W receptor 1) | P48145 | GPR7-expressing cells, fluorescence antagonist assay | 290,000 compounds, 1.1% hits | inhibition, % at 4.4 µM; in the data active = inhibition above about 16%, passing the limit was not always enough;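 also: cells stimulated with the agonist NPW; 0% = agonist with vehicle and 100% = vehicle without agonist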
Target sequence (P48145 whole entry, looked up): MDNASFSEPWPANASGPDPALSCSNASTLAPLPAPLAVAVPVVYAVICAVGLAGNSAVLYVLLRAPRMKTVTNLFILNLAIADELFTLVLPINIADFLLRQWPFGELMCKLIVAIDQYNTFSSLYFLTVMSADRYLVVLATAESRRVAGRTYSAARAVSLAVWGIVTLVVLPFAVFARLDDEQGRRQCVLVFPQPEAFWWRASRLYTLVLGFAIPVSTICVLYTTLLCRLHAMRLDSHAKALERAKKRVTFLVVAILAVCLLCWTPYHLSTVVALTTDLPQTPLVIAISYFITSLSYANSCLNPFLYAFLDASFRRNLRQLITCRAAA
TRPN1 ag = activates the zebrafish TRPN1 channel | AID 1424 | 220,000 compounds, 0.18% hits | HEK293 zebrafish TRPN1-YFP, Fluo-8 calcium fluorescence; 100% = response to 87 µM carbachol | activation, % at 3 µM;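 active = activation above its plate's cutoff, the mean activation of test wells on that plate plus 3 SD, cut at about 19% in these data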;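 also: 0% = DMSO alone and 100% = 87 µM carbachol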
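Material: zebrafish TRPN1-YFP in HEK293 cells; Doses: single test compound dose, 3 µM nominal, 0.3% DMSO; Timing: dye loading 1 h at 37 °C, then 30 min room temperature; Technique: intracellular calcium fluorescence with Fluo-8; Benchmarks: high carbachol 87 µM, low DMSO alone.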
OX1R antag-1 = human HCRTR1 antagonism; CHO/OX1R cells, Fluo-8 calcium fluorescence, orexin A; inhibition, % at 5 µM; 330,000 compounds, 0.43% hits;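 active = inhibition above its plate's threshold, mean inhibition of all tested compounds on the plate plus 3 SD, cut at about 37% in these data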;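 also: 0% = orexin A challenge wells and 100% = SB-334867-A antagonist wells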
Target sequence (O43613 whole entry, looked up): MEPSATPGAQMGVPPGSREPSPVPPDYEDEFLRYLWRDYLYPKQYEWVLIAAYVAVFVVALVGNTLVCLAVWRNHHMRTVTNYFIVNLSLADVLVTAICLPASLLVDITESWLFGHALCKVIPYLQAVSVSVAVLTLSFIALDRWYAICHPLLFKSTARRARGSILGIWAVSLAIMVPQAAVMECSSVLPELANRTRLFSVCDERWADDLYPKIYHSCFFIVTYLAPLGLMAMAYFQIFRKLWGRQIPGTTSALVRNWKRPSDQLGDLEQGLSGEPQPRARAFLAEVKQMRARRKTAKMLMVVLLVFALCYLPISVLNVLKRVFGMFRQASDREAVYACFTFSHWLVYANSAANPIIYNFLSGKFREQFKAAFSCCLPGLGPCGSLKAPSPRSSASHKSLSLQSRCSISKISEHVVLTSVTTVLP
OX1R antag-2 = antagonists of human orexin 1 receptor (OX1R); inhibition, % at 6.6 µM; AID 485270; OX1R-expressing cells, FRET antagonist read-out; 330,000 compounds, 1.8% hits; O43613; in the data active = inhibition mostly above about 38%, no sharp cut-off; inactive = mostly below about 40%;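 also: 0% = agonist challenge alone and 100% = reference antagonist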
CHO parental Ca = counter-screen for OX1R antagonists: effect in parental CHO cells | 330,000 compounds, 0.63% hits | inhibition, % at 5.6 µM | parental CHO-K1, ATP-induced calcium, Fluo-8 fluorescence | AID 463079;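 active = inhibition above that plate's mean sample inhibition plus 3 SD, cut at about 26% in these data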;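 also: 0% = ATP-challenged DMSO wells and 100% = DMSO wells without ATP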
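Assay system: parental CHO cells; Read-out basis: percent inhibition of ATP-evoked calcium rise, normalized to controls; Benchmarks: ATP and no-ATP DMSO wells; Compound dosing: single nominal dose of 5.6 µM per compound; Signal: Fluo-8 calcium dye fluorescence; Also added: ATP as calcium-mobilizing challenge; Repeats: singlicate.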
GPR7 antag conf = confirmation of human GPR7 antagonists; shares compounds with GPR7 antagonist; GPR7-expressing cells, calcium fluorescence antagonist mode; inhibition, % at 4.4 µM; 2,400 compounds, 52% hits; in the data active = inhibition above about 24%;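 also: stimulated with the GPR7 agonist NPW; 0% = agonist plus vehicle and 100% = vehicle alone without agonist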
MCHR1 antagonist = antagonizes human MCHR1, a GPR7 antagonist counter-screen. shares compounds with GPR7 antagonist. MCHR1-expressing cells, fluorescence antagonist assay. inhibition, % at 4.4 µM. 2,400 compounds, 62% hits. AID 2148; in the data active = inhibition above about 22%;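 also: 0% = vehicle with agonist and 100% = vehicle without agonist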
Numbers without * were called inactive; · = not tested or not shown. Most compounds without a hit are left out; they make up all but 3.2% or so of the library.

SMILES | TRPML3 agonist | GPR7 antagonist | TRPN1 ag | OX1R antag-1 | OX1R antag-2 | CHO parental Ca | GPR7 antag conf | MCHR1 antagonist
Nc1ccccc1C#CC(=O)c1ccccc1 | · | 37* | · | 1 | 2 | -4 | 71* | 36*
c1ccc(COc2ccccc2CNC2CCCC2)cc1 | 1 | 13 | -2 | -32 | 3 | -29 | · | ·
COc1ccc(CCNC(=O)CSc2nnc(C(C)N(C)C)n2Cc2ccccc2)cc1OC (stereo unspecified) | 0 | 2 | 0 | -20 | 16 | -21 | · | ·
CCOc1ccc(CCNC(=O)c2cc(C)nn2-c2ccccc2)cc1 | 0 | -12 | 0 | -30 | 13 | -26 | · | ·
CCCC(CCC)C(=O)Nc1ccc2c(c1)N(C(=O)CCN1CCN(C)CC1)c1ccccc1CC2 | 1 | 28* | 4 | -21 | 6 | -6 | 28* | 18
O=C(c1ccc(F)cc1)N1CCN2C(=O)c3ccccc3C12c1ccccc1 (stereo unspecified) | 0 | -6 | 1 | -18 | 6 | 1 | · | ·
Cc1ccc2c(c1)N(CCC(=O)NCCCN1CCCC1)C(=O)C(C)O2 (stereo unspecified) | · | -5 | · | -1 | 9 | 13 | · | ·
O=C(c1cc[n+]([O-])cc1)N1CCc2c([nH]c3ccccc23)C1c1ccccc1Cl (stereo unspecified) | 2 | 31* | 2 | -7 | 13 | -17 | 12 | 7
CCCCn1c(N)c(N(CCOC)C(=O)CCNC(=O)c2ccccc2Cl)c(=O)[nH]c1=O | · | 26* | · | 5 | 8 | -6 | -4 | -2
COc1ccc(OC)c2sc(N(CCN(C)C)C(=O)/C=C/c3cccs3)nc12 | · | 31* | · | 16 | 10 | 10 | 13 | 19
COc1ccc2cc([C@H](C)C(=O)N(C)Cc3ccccc3N3CCCC3)ccc2c1 | · | 28* | · | -6 | 9 | -24 | 4 | 50*
Cc1n[nH]c(C)c1S(=O)(=O)N1CCc2ccccc2C1 | · | -16 | · | -55 | 14 | -6 | · | ·
O=C(Cc1ccc([N+](=O)[O-])cc1)OCc1ccc([N+](=O)[O-])cc1 | · | 44* | · | 8 | 18 | 10 | 29* | 64*
Brc1cc2c(cc1Br)OCCOCCOCCOCCO2 | 0 | 11 | 0 | -39 | 22 | -14 | · | ·
O=C(c1ccc(Cl)c(Cl)c1)N(Cc1ccco1)c1ccc(O)cc1 | 0 | 29* | 0 | -10 | 10 | -20 | 3 | 4
CC1CC(C)(C)CC2(C1)NC(=O)N(CC(=O)NC1CCCc3ccccc31)C2=O (stereo unspecified) | 0 | -7 | 1 | -22 | 24 | -20 | · | ·
CN(C)CCNc1nc2sc3c(c2c(=O)n1CCc1ccccc1)CCCCC3 | 2 | 26* | 3 | -6 | 7 | 10 | 43* | 57*
CCC1CCCCN1C(=O)c1sc2nc(C)nc(N(CC)CC)c2c1C (stereo unspecified) | 3 | 25* | -2 | -39 | 13 | -14 | 21 | 19
COc1ccc(/C=C/C(=O)NCc2cccnc2)cc1 | 1 | -1 | 1 | -4 | 8 | -4 | · | ·
CCCCCOc1ccc(OC(=O)c2ccncc2)cc1 | 0 | 27* | 0 | -28 | 12 | 1 | 1 | -4
O=C(CCC1CC(=O)Nc2ccccc21)NCc1ccccc1 (stereo unspecified) | 1 | 3 | 0 | -21 | 7 | -2 | · | ·
O=C(O)c1cn(Cc2ccccc2)c2ccc(Cl)cc2c1=O | · | · | · | -13 | 26 | -8 | · | ·
CSc1nnc(N2C(=O)C(O)=C(C(=O)c3ccco3)C2c2ccccc2F)s1 (stereo unspecified) | · | 23* | · | 5 | 8 | 1 | 3 | 10
CC(C)C(OC(=O)c1cccs1)C(=O)NCc1cccs1 (stereo unspecified) | -1 | 37* | 0 | -19 | 20 | -16 | -4 | 3
O=C(COc1ccccc1F)N1CCc2ccccc2C1 | 0 | 26* | 0 | -17 | -1 | -2 | 34* | 35*
SMILES | TRPML3 agonist | GPR7 antagonist | TRPN1 ag | OX1R antag-1 | OX1R antag-2 | CHO parental Ca | GPR7 antag conf | MCHR1 antagonist
O=C(NCC1CC1(Cl)Cl)Nc1ccc(Cl)c(Cl)c1 (stereo unspecified) | · | 33* | · | 2 | 39 | 33* | 13 | 58*
Cc1cccc(N2CCN(S(=O)(=O)c3ccc4c(c3)CC(C)N4C(=O)C3CC3)CC2)c1C (stereo unspecified) | · | 28* | · | -12 | 10 | -9 | 29* | 44*
O=C(CN1C(=O)c2ccccc2C1=O)Nc1ccccc1F | 0 | 21* | 2 | -25 | 10 | -12 | -10 | 38*
COc1cccc(CNC(=O)Cn2c(=O)n(CCC(=O)N3CCCCC3)c(=O)c3sccc32)c1 | · | 10 | · | -6 | -9 | -8 | · | ·
Cc1ccc(S(=O)(=O)n2nc(-n3c(C)ccc3C)c3c(F)cccc32)c2ccccc12 | 1 | -15 | 2 | -2 | 1 | -8 | · | ·
Cc1ccc(CN(Cc2cc3cccc(C)c3[nH]c2=O)C(=S)NCCCN(C)C)cc1 | 1 | 36* | 10 | -36 | 5 | -15 | 47* | 30*
COc1ccccc1OCC(=O)Nc1ccccc1C(=O)N1CCCC1 | · | -6 | · | -18 | 16 | -12 | · | ·
CC1CC(C)C[N+](=C2C=C(N3CCCC3)CC(C)(C)C2)C1 (stereo unspecified) | 0 | 50* | 0 | · | · | · | 58* | 53*
Cc1cc(C)cc(NC(=O)C2CCCN2S(=O)(=O)c2ccc3c(c2)C(C)(C)C(=O)N3C)c1 (stereo unspecified) | · | -10 | · | -24 | 17 | -4 | · | ·
Clc1ccc(Cl)c(OCCCCNCc2ccccc2)c1 | 1 | 5 | 1 | -16 | 11 | -10 | · | ·
COC(=O)[C@@H](Cc1c[nH]c2ccccc12)NC(=O)CCC(=O)c1ccc(Br)cc1 | · | · | · | -3 | 13 | -15 | · | 14
Cc1noc(NS(=O)(=O)c2ccc(NC(=O)c3cc4ccccc4o3)cc2)c1C | · | · | · | -14 | 3 | -14 | · | ·
CN(C)CC(O)CN1C(=O)NC(C)(C)C1=O (stereo unspecified) | 1 | -8 | 1 | -6 | 3 | 7 | · | ·
Cc1cc(Cl)ccc1NC(=O)CCN1C(=O)NC(C)(C)C1=O | · | · | · | -7 | 5 | -7 | · | ·
Cc1nn(CC(=O)Nc2ccc3c(c2)CCC3)c(C)c1[N+](=O)[O-] | · | · | · | -21 | 0 | -19 | · | ·
CCCCN(C)C1=CC2=CC(=C(C#N)C#N)CCC2CC1 (stereo unspecified) | 225* | 75* | 239* | 106* | 25 | 101* | 103* | 110*
S=C(NCCN(C1CCCCC1)C1CCCC1)Nc1cccc(Cl)c1 | · | 55* | · | -5 | 12 | 0 | 60* | 69*
CC(=O)c1ccc(NC(=S)NC(=O)/C=C/c2ccc(F)cc2)cc1 | · | 48* | · | -35 | 9 | -15 | 11 | 13
